In ChEMBL document CHEMBL1135676, “Comparative molecular field analysis of substrates for an aryl sulfotransferase based on catalytic mechanism and protein homology modeling” (J Med Chem, 2002):

Tests used:
not read [1] = substrate: Oc1ccccc1; test: not read
not read [2] = substrate: Oc1ccc2ccccc2c1; test: not read
[3] = substrate: CCCCCc1ccc(O)cc1; test: (§1) Apparent Michaelis constant (Km) against Arylsulfotransferase (AST IV)
Procedure, shortened: (§2)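 Recombinant rat hepatic AST IV, expressed in E. coli and purified. Each reaction held 1.0 μg enzyme, 0.2 mM PAPS, 8.3 mM 2-mercaptoethanol, varying substrate and 0.25 M potassium phosphate at pH 7.0. Mixtures were preincubated 2 min at 37 °C, started with enzyme, run 10 min at 37 °C and stopped with methanol. Substrate-dependent PAP formation was read by HPLC and corrected with substrate-free controls. kcat is in min⁻¹ and apparent Km in M.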

[4] = substrate: CCCCc1ccc(O)cc1; test: as §1
Procedure, shortened: as §2

[5] = substrate: CN[C@@H](C)C(O)c1ccccc1; test: as §1
Procedure, shortened: as §2

[6] = substrate: Cc1ccc(CO)cc1; test: as §1
Procedure, shortened: as §2

[7] = substrate: CC(C)[C@H](O)c1ccccc1; test: as §1
Procedure, shortened: as §2

[8] = substrate: CCCCCC[C@H](O)c1ccccc1; test: as §1
Procedure, shortened: as §2

[9] = substrate: CCc1ccc(O)cc1; test: as §1
Procedure, shortened: as §2

[10] = substrate: CCN(O)c1ccccc1; test: as §1
Procedure, shortened: as §2

[11] = substrate: CCCCC[C@H](O)c1ccccc1; test: as §1
Procedure, shortened: as §2

[12] = substrate: CCCCCCc1ccc(CO)cc1; test: as §1
Procedure, shortened: as §2

[13] = substrate: CCCCc1ccc(CO)cc1; test: as §1
Procedure, shortened: as §2

[14] = substrate: O=C(CBr)Nc1ccc(O)cc1; test: as §1
Procedure, shortened: as §2

[15] = substrate: OCc1ccc2ccccc2c1; test: as §1
Procedure, shortened: as §2

[16] = substrate: CCCc1ccc(CO)cc1; test: as §1
Procedure, shortened: as §2

[17] = substrate: OCc1ccoc1; test: as §1
Procedure, shortened: as §2

[18] = substrate: CCCCCCCc1ccc(O)cc1; test: as §1
Procedure, shortened: as §2

[19] = substrate: O=[N+]([O-])c1ccc(CO)cc1; test: as §1
Procedure, shortened: as §2

[20] = substrate: CCCCCCCCCc1ccc(O)cc1; test: as §1
Procedure, shortened: as §2

[21] = substrate: CN[C@H](C)[C@H](O)c1ccccc1; test: as §1
Procedure, shortened: as §2

[22] = substrate: Oc1ccc(-c2ccccc2)cc1; test: as §1
Procedure, shortened: as §2

[23] = substrate: Cc1ccc(O)cc1; test: as §1
Procedure, shortened: as §2

[24] = substrate: CC[C@H](O)c1ccccc1; test: as §1
Procedure, shortened: as §2

[25] = substrate: COC(=O)[C@@H](N)Cc1ccc(O)cc1; test: as §1
Procedure, shortened: as §2

[26] = substrate: OCc1c[nH]c2ccccc12; test: as §1
Procedure, shortened: as §2

[27] = substrate: [H][C@]12CC3(c4ccc(O)cc4)C[C@]([H])(C1)C[C@@]([H])(C3)C2; test: as §1
Procedure, shortened: as §2

[28] = substrate: OC1CCCc2ccccc21; test: as §1
Procedure, shortened: as §2

[29] = substrate: ONc1ccc(Cl)cc1; test: as §1
Procedure, shortened: as §2

[30] = substrate: CN(O)c1ccccc1; test: as §1
Procedure, shortened: as §2

[31] = substrate: C[C@@H](O)c1ccccc1; test: as §1
Procedure, shortened: as §2

[32] = biological target: Aryl sulfotransferase IV (Rattus norvegicus); test: as §1
Procedure, shortened: as §2

[33] = substrate: CCCCCCCc1ccc(CO)cc1; test: as §1
Procedure, shortened: as §2

[34] = substrate: C[C@H](O)c1ccccc1; test: as §1
Procedure, shortened: as §2

[35] = substrate: CCCc1ccc(O)cc1; test: as §1
Procedure, shortened: as §2

[36] = substrate: ONc1ccccc1; test: as §1
Procedure, shortened: as §2

[37] = substrate: OCc1ccccc1; test: as §1
Procedure, shortened: as §2

[38] = substrate: CCCC[C@H](O)c1ccccc1; test: as §1
Procedure, shortened: as §2

[39] = substrate: OCc1cccc2ccccc12; test: as §1
Procedure, shortened: as §2

[40] = substrate: CCCN(O)c1ccccc1; test: as §1
Procedure, shortened: as §2

[41] = substrate: O=[N+]([O-])c1ccc(O)c(Cl)c1; test: as §1
Procedure, shortened: as §2

[42] = substrate: CCC[C@H](O)c1ccccc1; test: as §1
Procedure, shortened: as §2

[43] = substrate: CCCCCc1ccc(CO)cc1; test: as §1
Procedure, shortened: as §2

[44] = substrate: CC(=O)Nc1ccc(O)cc1; test: as §1
Procedure, shortened: as §2

B1: Sulfotransferase 1A1 (Rattus norvegicus) (protein)
chain: MEFSRPPLVHVKGIPLIKYFAETIGPLQNFTAWPDDLLISTYPKSGTTWMSEILDMIYQGGKLEKCGRAPIYARVPFLEFKCPGVPSGLETLEETPAPRLLKTHLPLSLLPQSLLDQKVKVIYIARNAKDVVVSYYNFYNMAKLHPDPGTWDSFLENFMDGEVSYGSWYQHVKEWWELRHTHPVLYLFYEDIKENPKREIKKILEFLGRSLPEETVDSIVHHTSFKKMKENCMTNYTTIPTEIMDHNVSPFMRKGTTGDWKNTFTVAQNERFDAHYAKTMTDCDFKFRCEL
Q: How did the Km (not read [1]) turn out when B1 was run?
A: Its Km is 19 µM.

Q: What about the Vmax (not read [1]) of the same protein?
A: The Vmax was 0.35 µM/min.

Q: What about the Km (not read [2]) of the same protein?
A: Its Km is 8 µM.

Q: And the Vmax (not read [2])?
A: The Vmax was 1.13 µM/min.

Q: And the Km [3]?
A: Its Km is 9 µM.

Q: What about the Vmax [3] of the same protein?
A: The Vmax was 0.208 µM/min.

Q: What about the Km [4] of the same protein?
A: The Km was 5 µM.

Q: And the Vmax [4]?
A: Its Vmax is 0.296 µM/min.

Q: What about the Km [5] of the same protein?
A: Its Km is 6990 µM.

Q: And the Vmax [5]?
A: The Vmax was 0.0225 µM/min.

Q: What about the Km [6] of the same protein?
A: The Km was 600 µM.

Q: What about the Vmax [6] of the same protein?
A: The Vmax was 0.508 µM/min.

Q: What about the Km [7] of the same protein?
A: The Km was 1360 µM.

Q: What about the Vmax [7] of the same protein?
A: Its Vmax is 0.0061 µM/min.

Q: What about the Km [8] of the same protein?
A: The Km was 20 µM.

Q: What about the Vmax [8] of the same protein?
A: Its Vmax is 0.0052 µM/min.

Q: And the Km [9]?
A: Its Km is 10 µM.

Q: And the Vmax [9]?
A: Its Vmax is 0.41 µM/min.

Q: What about the Km [10] of the same protein?
A: The Km was 650 µM.

Q: And the Vmax [10]?
A: Its Vmax is 0.273 µM/min.

Q: And the Km [11]?
A: Its Km is 7 µM.

Q: What about the Vmax [11] of the same protein?
A: The Vmax was 0.0021 µM/min.

Q: What about the Km [12] of the same protein?
A: The Km was 30 µM.

Q: What about the Vmax [12] of the same protein?
A: Its Vmax is 0.0967 µM/min.

Q: What about the Km [13] of the same protein?
A: Its Km is 30 µM.

Q: What about the Vmax [13] of the same protein?
A: The Vmax was 0.13 µM/min.

Q: What about the Km [14] of the same protein?
A: The Km was 22 µM.

Q: And the Vmax [14]?
A: The Vmax was 0.095 µM/min.

Q: What about the Km [15] of the same protein?
A: The Km was 26 µM.

Q: And the Vmax [15]?
A: The Vmax was 0.0776 µM/min.

Q: What about the Km [16] of the same protein?
A: The Km was 40 µM.

Q: What about the Vmax [16] of the same protein?
A: The Vmax was 0.178 µM/min.

Q: And the Km [17]?
A: The Km was 960 µM.

Q: What about the Vmax [17] of the same protein?
A: Its Vmax is 0.0102 µM/min.

Q: And the Km [18]?
A: Its Km is 61 µM.

Q: What about the Vmax [18] of the same protein?
A: Its Vmax is 0.132 µM/min.

Q: What about the Km [19] of the same protein?
A: The Km was 199 µM.

Q: What about the Vmax [19] of the same protein?
A: Its Vmax is 0.0206 µM/min.

Q: What about the Km [20] of the same protein?
A: The Km was 109 µM.

Q: What about the Vmax [20] of the same protein?
A: The Vmax was 0.091 µM/min.

Q: And the Km [21]?
A: Its Km is 11000 µM.

Q: What about the Vmax [21] of the same protein?
A: Its Vmax is 0.0404 µM/min.

Q: What about the Km [22] of the same protein?
A: Its Km is 91 µM.

Q: And the Vmax [22]?
A: The Vmax was 0.212 µM/min.

Q: What about the Km [23] of the same protein?
A: The Km was 10 µM.

Q: What about the Vmax [23] of the same protein?
A: Its Vmax is 0.32 µM/min.

Q: What about the Km [24] of the same protein?
A: Its Km is 240 µM.

Q: And the Vmax [24]?
A: Its Vmax is 0.0099 µM/min.

Q: What about the Km [25] of the same protein?
A: The Km was 4000 µM.

Q: And the Vmax [25]?
A: Its Vmax is 0.35 µM/min.

Q: And the Km [26]?
A: The Km was 29 µM.

Q: What about the Vmax [26] of the same protein?
A: The Vmax was 0.0332 µM/min.

Q: And the Km [27]?
A: The Km was 1 µM.

Q: And the Vmax [27]?
A: Its Vmax is 0.0472 µM/min.

Q: What about the Km [28] of the same protein?
A: Its Km is 30 µM.

Q: And the Vmax [28]?
A: The Vmax was 0.0287 µM/min.

Q: And the Km [29]?
A: Its Km is 26 µM.

Q: What about the Vmax [29] of the same protein?
A: Its Vmax is 0.035 µM/min.

Q: And the Km [30]?
A: Its Km is 119 µM.

Q: What about the Vmax [30] of the same protein?
A: Its Vmax is 0.085 µM/min.

Q: What about the Km [31] of the same protein?
A: Its Km is 1730 µM.

Q: What about the Vmax [31] of the same protein?
A: Its Vmax is 0.0206 µM/min.

Q: And the Km [32]?
A: Its Km is 60 µM.

Q: And the Vmax [32]?
A: Its Vmax is 0.182 µM/min.

Q: What about the Km [33] of the same protein?
A: Its Km is 410 µM.

Q: And the Vmax [33]?
A: Its Vmax is 0.133 µM/min.

Q: What about the Km [34] of the same protein?
A: Its Km is 250 µM.

Q: What about the Vmax [34] of the same protein?
A: The Vmax was 0.0337 µM/min.

Q: And the Km [35]?
A: Its Km is 6 µM.

Q: And the Vmax [35]?
A: Its Vmax is 0.427 µM/min.

Q: What about the Km [36] of the same protein?
A: Its Km is 230 µM.

Q: And the Vmax [36]?
A: The Vmax was 0.043 µM/min.

Q: And the Km [37]?
A: The Km was 50 µM.

Q: And the Vmax [37]?
A: Its Vmax is 0.0305 µM/min.

Q: What about the Km [38] of the same protein?
A: The Km was 10 µM.

Q: What about the Vmax [38] of the same protein?
A: The Vmax was 0.0305 µM/min.

Q: What about the Km [39] of the same protein?
A: Its Km is 30 µM.

Q: And the Vmax [39]?
A: The Vmax was 0.026 µM/min.

Q: And the Km [40]?
A: Its Km is 161 µM.

Q: What about the Vmax [40] of the same protein?
A: Its Vmax is 0.0986 µM/min.

Q: And the Km [41]?
A: The Km was 5 µM.

Q: What about the Vmax [41] of the same protein?
A: Its Vmax is 0.028 µM/min.

Q: What about the Km [42] of the same protein?
A: Its Km is 360 µM.

Q: What about the Vmax [42] of the same protein?
A: The Vmax was 0.0085 µM/min.

Q: What about the Km [43] of the same protein?
A: Its Km is 20 µM.

Q: What about the Vmax [43] of the same protein?
A: Its Vmax is 0.109 µM/min.

Q: And the Km [44]?
A: Its Km is 92 µM.

Q: And the Vmax [44]?
A: Its Vmax is 0.181 µM/min.
